An excerpt weighted towards active compounds, which were near 2.9% of everything screened.
SIRT5 block – inhibitors of human sirtuin-5 desuccinylase; Q9NXA8; Purified SirT5, succinyl-peptide AMC, trypsin-coupled fluorescence; inhibition, % at 15 µM; hit rate 1.1% among 330,000; in the data active means inhibition above about 15%; inconclusive means no clear call, values can overlap the other calls
Target sequence (Q9NXA8 whole entry, looked up): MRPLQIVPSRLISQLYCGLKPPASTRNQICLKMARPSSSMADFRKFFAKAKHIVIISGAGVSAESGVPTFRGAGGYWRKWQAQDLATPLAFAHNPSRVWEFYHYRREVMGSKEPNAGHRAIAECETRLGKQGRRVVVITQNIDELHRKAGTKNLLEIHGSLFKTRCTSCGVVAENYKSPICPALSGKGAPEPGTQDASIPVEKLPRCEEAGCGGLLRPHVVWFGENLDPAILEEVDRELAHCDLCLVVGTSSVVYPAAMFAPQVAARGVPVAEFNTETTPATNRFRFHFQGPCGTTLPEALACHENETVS
Statin myotox sup – suppressors of simvastatin-induced myotoxicity in C2C12 myotubes. rescue of ATP level, % at 7.49 µM. ATP luminescence, 48 h; scaled: DMSO 0, geranylgeraniol control 100. hit rate 0.78% among 330,000;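 active means mean ATP rescue above about 67%, or every replicate alone reaching that limit, limit read from the data, passing the limit was not always enough; inconclusive means no clear call, values can overlap the other calls; inactive means mean under the limit and some replicate under it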;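 further: myotubes were challenged with 10 µM simvastatin during compound exposure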
S100A4 inh HTS – inhibitors of human S100A4 binding to myosin IIA peptide; P26447; S100A4/TAMRA-MyoIIA peptide fluorescence polarization; inhibition, % at 10.7 µM; hit rate 0.14% among 360,000;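 active means mean inhibition of at least 70% across replicates, with every replicate also reaching that level; inconclusive means mean inhibition reaches 70% but some replicates fall short; inactive means mean inhibition below 70%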
Target sequence (P26447 whole entry, looked up): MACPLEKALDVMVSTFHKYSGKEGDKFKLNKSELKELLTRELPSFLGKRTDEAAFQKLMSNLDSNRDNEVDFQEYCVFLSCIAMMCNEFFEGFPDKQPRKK
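Compound dosing: one dose per compound; test system: human S100A4 monomer with TAMRA-labelled myosin IIA peptide; probe or stimulus: TAMRA-labelled myosin IIA heavy-chain peptide probe, 5 nM; medium: HEPES buffer with Ca2+, pH 7.2; schedule: 5 min incubation before reading; benchmarks: neutral control DMSO, positive control TFP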
PGC1a acetyl inh – PGC1a acetylation modulation, inhibitor mode; U2OS PGC1a acetylation, AlphaScreen anti-acetyl-lysine; with virally co-expressed GCN5 acetyltransferase; inhibition, % at 15.6 µM; hit rate 0.17% among 350,000; AID 651687;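 active means every replicate shows inhibition of at least 40%; inconclusive means mean inhibition at least 40% but some replicate below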;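 further: 0% = neutral control wells and 100% = positive control wells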
DENV2 CPE – inhibitors of DENV2 cytopathic effect; DENV2-infected cells, cytopathic effect rescue, plate reader; CPE inhibition, % at 9.99 µM; hit rate 1.7% among 350,000; in the data active means CPE inhibition above about 20%, passing the limit was not always enough; inconclusive means no clear call, values can overlap the other calls; tested in BHK-21 cells;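 further: 0% = median of neutral control wells and 100% = median of positive control wells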
An asterisk follows results filed as active; ? = inconclusive; · = no result shown; ! = not active in a repeat.

SMILES	SIRT5 block	Statin myotox sup	S100A4 inh HTS	PGC1a acetyl inh	DENV2 CPE
CN(C)Cc1cn(CC[C@H]2CC[C@H](NC(=O)Cc3cccnc3)[C@H](CO)O2)nn1	1	6	94*	12	-1
C[C@H]1CN([C@@H](C)CO)C(=O)c2cccc(NC(=O)c3nc4ccccc4s3)c2O[C@@H]1CN(C)Cc1ccccc1	4	36	-14	·	-6
COC(=O)C1=C(C)N(Cc2ccccc2C(F)(F)F)C(=NCc2ccc(C(F)(F)F)cc2)NC1c1ccc(Cl)cc1 (stereo unspecified)	0	·	-20	·	25*
C[C@@H]1CN([C@@H](C)CO)S(=O)(=O)c2ccc(C#Cc3ccc(F)cc3)cc2O[C@H]1CN(C)S(=O)(=O)c1ccc(F)cc1	23*	0	-3	-1	-3
CC(C)CC#Cc1ccc2c(c1)O[C@H](CN(C)C(=O)c1ccccc1F)[C@@H](C)CN([C@@H](C)CO)S2(=O)=O	9	-25	9	-1	32*
Oc1cccc(NC(=S)Nc2ccccc2)c1	-5	-25	-3	-1	4
COc1ccc2c3c(n(C)c2c1)[C@H](CO)NCC31CCN(Cc2cc(-c3ccccc3)on2)CC1	12	·	5	69*	-24
O=S(=O)(c1ccccc1)[C@@]1(c2ccccc2)C[C@@H]2ON=C(c3cccc(Br)c3)[C@@H]2C1	·	-2	-4	-3	·
Cc1ccc(S(=O)(=O)Nc2ccc3c(c2)C(=O)N([C@H](C)CO)C[C@@H](C)[C@@H](CN(C)Cc2ccc(C(F)(F)F)cc2)OCCCC[C@@H](C)O3)cc1	18*	·	7	-15	-26
O=C(Nc1ccc2c(c1)OCO2)N[C@@H]1CC[C@H](CCNC(=O)C2CCC2)O[C@@H]1CO	-3	5	-5	-7	32*
C[C@H]1CN([C@@H](C)CO)S(=O)(=O)c2ccc(C#Cc3ccccc3F)cc2O[C@H]1CN(C)CC1CC1	-4	9	-5	-24	-3
COc1ccc(CN(Cc2cccn2C)S(=O)(=O)c2ccccc2)cc1	0	5	-9	74*	-3
C[C@H](CO)N1C[C@H](C)[C@@H](CN(C)C(=O)c2ccc3c(c2)OCO3)Oc2cc(-c3ccccc3)ccc2S1(=O)=O	·	-5	·	9	·
CN(C)C(=O)c1cccc(-c2ccc(C3[C@H]4CNC[C@@H]3N4Cc3ccccn3)cc2)c1 (stereo partly specified)	-3	·	-28	-7	7
O=C1NC(=NCc2ccccc2)NC1(c1ccccc1)c1ccccc1	·	101*	2	5	9
CCNC(=O)N(CC)C[C@H]1N[C@@](Cc2ccccc2)(C(=O)OC)[C@H]2C(=O)N(Cc3ccccc3)C(=O)[C@@H]12	-1	0	4	6	37*
CO[C@H]1CN(C)C(=O)c2cc(NC(=O)c3ccccc3F)ccc2OC[C@H](C)N(C)C[C@H]1C	-15	-4	1	4	-10
C[C@@H]1CCCCO[C@H](CN(C)C(=O)C2CCCCC2)[C@@H](C)CN([C@@H](C)CO)C(=O)c2cc(NS(=O)(=O)c3ccc(F)cc3)ccc2O1	17*	·	9	0	2
Cc1ccc(C(=O)N2CCSCC2)cc1	0	103*	-4	-28	-4
N#Cc1cccc(-c2ccc([C@@H]3[C@H](CO)N4CCCCN(C(=O)Nc5ccccc5)C[C@@H]34)cc2)c1	-2	·	-16	-13	1
C[C@@H]1CCCCO[C@@H](CN(C)C(=O)Nc2ccc3c(c2)OCO3)[C@H](C)CN([C@@H](C)CO)C(=O)c2cc(NC(=O)NC3CCCCC3)ccc2O1	·	·	·	-15	-9
COCC(=O)Nc1ccc2c(c1)OC[C@H](C)N(Cc1ccccn1)C[C@@H](C)[C@H](OC)CN(C)C2=O	12	-4	7	-4	9
O=C(C[C@H]1CC[C@H](NC(=O)Nc2ccc3c(c2)OCO3)[C@H](CO)O1)NCc1ccc(Cl)cc1	-3	-10	7	10	13
COc1cc(CC(=O)Nc2ccc(N3CCOCC3)cc2)cc(OC)c1OC	6	·	6	-2	9
C[C@@H]1CN([C@H](C)CO)S(=O)(=O)c2ccc(-c3ccncc3)cc2O[C@H]1CN(C)Cc1cccnc1	0	-72	3	2	-5
SMILES	SIRT5 block	Statin myotox sup	S100A4 inh HTS	PGC1a acetyl inh	DENV2 CPE
CC(C)C#Cc1ccc2c(c1)O[C@@H](CN(C)Cc1ccncc1)[C@H](C)CN([C@H](C)CO)S2(=O)=O	7	-71	-15	-3	-7
CC(C)C[C@H]1CNC(=O)C(=O)N1C[C@H](Cc1ccc(O)cc1)NC(=O)CC12CC3CC(CC(C3)C1)C2	1	·	1	·	10
O=C1C(c2ccc(F)cc2)N(C2CCCCC2)C(=O)CN1C1CCCC1 (stereo unspecified)	·	-3	·	-6	·
O=C(Nc1ccccc1C(=O)O)c1cccc(NC(=O)c2ccccc2Br)c1	1	14	3	-7	4
CC(=O)Oc1ccc(/C=C2/SC(=S)N(Cc3ccccc3)C2=O)cc1	16*	17	-3	6	6
O=C(Nc1ccc2c(c1)[C@H]1C[C@@H](CC(=O)N3CCCCC3)O[C@H](CO)[C@H]1O2)NC1CCCC1	-1	-1	-8	5	56*
C[C@H](CO)N1C[C@H](C)[C@@H](CN(C)S(=O)(=O)c2ccc3ccccc3c2)OCc2cnnn2CCCC1=O	21*!	-8	-3	-5	-5
CCCCSc1nc(C)cc(SCC(=O)N/N=C/c2cccc(OC)c2O)n1	·	126*	·	16	·
CCCSc1nc2c(cnn2-c2ccc(C)c(C)c2)c(=O)[nH]1	-2	-17	-5	0	5
CCC(Sc1nc(C)cc(C)n1)C(=O)Nc1ccc(S(N)(=O)=O)cc1 (stereo unspecified)	3	1	3	18	14
CO[C@@H]1CN(C)C(=O)c2ccc(NC(=O)c3ccccc3F)cc2OC[C@@H](C)N(C)C[C@@H]1C	·	-6	·	-5	·
CCOc1ccc(CCN2C(=S)N([C@@H](CC(C)C)CN3CCCC3CN3C(=S)NC[C@@H]3Cc3ccc(O)cc3)C[C@@H]2Cc2ccccc2)cc1 (stereo partly specified)	-3	0	-3	-10	-11
O=C(C[C@H]1CC[C@@H](NC(=O)c2ccccn2)[C@H](CO)O1)NCc1cccc(F)c1	-4	8	4	1	-6
COc1cc(OC)cc(-c2nnc(SCC(=O)N3CCCc4ccccc43)o2)c1	·	108*	·	-7	·
Cc1nn(C)cc1CNC(=O)Nc1cccc(Cl)c1	·	113*	·	1	·
CC(C)Cn1c(=O)c2ccccc2n2c(CCC(=O)O)nnc12	-3	-4	-4	6	70*
C[C@@H]1CN([C@@H](C)CO)C(=O)c2cc(NC(=O)Nc3ccccc3)ccc2O[C@@H]1CN(C)S(=O)(=O)c1cccs1	6	-39	-6	8	-1
O=C(C[C@@H]1CC[C@@H](NS(=O)(=O)c2ccccc2)[C@@H](CO)O1)NCc1ccncn1	4	-8	17	1	-2
COc1cc2c(N3CCOCC3)cc(O)c(CC(=O)Nc3ccccc3)c2cc1OC	·	115*	·	8	·
CCCC(=O)Nc1ccc2c(c1)C(=O)N(C)C[C@H](OC)[C@H](C)CN(Cc1ccccc1F)[C@@H](C)CO2	-7	12	-1	-3	7

Assay outcomes deposited in PubChem BioAssay by Broad Institute.
